In brackets after ≈: the same amount, converted by molar mass. Activity calls are given as the source filed them. No cut-off for these calls is given here.
System: HT-29
Experiment: Cytotoxicity against human HT-29 cells after 48 hrs by MTT assay
Format: functional, cell-based
Conditions: HT-29, 48 h

Row | Structure (SMILES) | IC50
1 | CCOC(=O)C1=C(C)NC(=S)NC1c1cccc(OC/C=C/COc2cccc(C3NC(=S)NC(C)=C3C(=O)OCC)c2)c1 (centres undefined) | > 200 µg/mL
2 | COC(=O)[C@@H]1CCCN1C(=O)C1=C(C)NC(=S)NC1c1cccc(OC/C=C/COc2cccc(C3NC(=S)NC(C)=C3C(=O)N3CCC[C@H]3C(=O)OC)c2)c1 (some centres undefined) | > 200 µg/mL
3 | COC(=O)[C@@H]1CCCN1C(=O)C1=C(C)NC(=S)NC1c1ccc(OC/C=C\COc2ccc(C3NC(=S)NC(C)=C3C(=O)N3CCC[C@H]3C(=O)OC)cc2OC)c(OC)c1 (some centres undefined) | > 200 µg/mL
4 | CCOC(=O)C1=C(C)NC(=S)NC1c1ccc(OCCCOc2ccc(C3NC(=S)NC(C)=C3C(=O)OCC)cc2OC)c(OC)c1 (centres undefined) | > 200 µg/mL

System: Klebsiella pneumoniae
Experiment: Antibacterial activity against Klebsiella pneumoniae assessed as zone of inhibition at 50 ug/ml by agar plate method
Format: functional, organism-based
Conditions: not given
Procedure, shortened: (§1)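 Well diffusion on Mueller-Hinton agar. Inoculum from 3–5 colonies was grown in nutrient broth and adjusted to 0.5 McFarland (about 1 × 10⁸ CFU/mL), then swabbed over the plate. Compounds were dissolved in DMSO and added to duplicate 6 mm wells. Plates were incubated 18 h at 37 °C, and inhibition zone diameter was read to the nearest mm. Ciprofloxacin was the positive control and DMSO the negative control.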

Row | Structure (SMILES) | Activity
5 | O=C(O)c1cn(C2CC2)c2cc(N3CCNCC3)c(F)cc2c1=O [CIPROFLOXACIN] | inactive
6 | CCOC(=O)C1=C(C)NC(=S)NC1c1cccc(OC/C=C/COc2cccc(C3NC(=S)NC(C)=C3C(=O)OCC)c2)c1 (centres undefined) | inactive

System: Escherichia coli
Experiment: Antibacterial activity against Escherichia coli assessed as zone of inhibition at 100 ug/ml by agar plate method
Format: functional
Conditions: read-out: IZ
Procedure, shortened: as §1

Row | Structure (SMILES) | zone of inhibition at 100 µg/mL
7 | O=C(O)c1cn(C2CC2)c2cc(N3CCNCC3)c(F)cc2c1=O [CIPROFLOXACIN] | 35 mm
8 | CCOC(=O)C1=C(C)NC(=S)NC1c1cccc(OC/C=C/COc2cccc(C3NC(=S)NC(C)=C3C(=O)OCC)c2)c1 (centres undefined) | 10 mm

System: Staphylococcus epidermidis
Experiment: Antibacterial activity against Staphylococcus epidermidis assessed as zone of inhibition at 50 ug/ml by agar plate method
Format: functional, organism-based
Conditions: not given
Procedure, shortened: as §1

Row | Structure (SMILES) | Activity
9 | O=C(O)c1cn(C2CC2)c2cc(N3CCNCC3)c(F)cc2c1=O [CIPROFLOXACIN] | inactive
10 | CCOC(=O)C1=C(C)NC(=S)NC1c1cccc(OC/C=C/COc2cccc(C3NC(=S)NC(C)=C3C(=O)OCC)c2)c1 (centres undefined) | inactive

System: Pseudomonas aeruginosa
Experiment: Antibacterial activity against Pseudomonas aeruginosa assessed as zone of inhibition at 100 ug/ml by agar plate method
Format: functional
Conditions: read-out: IZ
Procedure, shortened: as §1

Row | Structure (SMILES) | zone of inhibition at 100 µg/mL
11 | O=C(O)c1cn(C2CC2)c2cc(N3CCNCC3)c(F)cc2c1=O [CIPROFLOXACIN] | 38 mm
12 | CCOC(=O)C1=C(C)NC(=S)NC1c1cccc(OC/C=C/COc2cccc(C3NC(=S)NC(C)=C3C(=O)OCC)c2)c1 (centres undefined) | 15 mm

System: A549
Experiment: Cytotoxicity against human A549 cells after 48 hrs by MTT assay
Format: functional, cell-based
Conditions: A549, 48 h
Procedure, shortened: (§2)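 MTT assay. Medium with 10% FBS and 2 mM L-glutamine was DMEM for A431 and Colo-205, RPMI for A549, and MEM for MCF-7. Cultures were preincubated 24 h at 37 °C, 5% CO2. 1 × 10⁴ cells (trypan blue count) were exposed to 200, 100, 50, 25 and 10 concentration levels for 48 h at 37 °C. MTT was added for 4 h, formazan dissolved in DMSO, and A570 read. IC50 was curve-fitted from viability versus untreated cells, three experiments.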

Row | Structure (SMILES) | IC50
13 | CCOC(=O)C1=C(C)NC(=S)NC1c1cccc(OC/C=C/COc2cccc(C3NC(=S)NC(C)=C3C(=O)OCC)c2)c1 (centres undefined) | > 200 µg/mL
14 | COC(=O)[C@@H]1CCCN1C(=O)C1=C(C)NC(=S)NC1c1cccc(OC/C=C/COc2cccc(C3NC(=S)NC(C)=C3C(=O)N3CCC[C@H]3C(=O)OC)c2)c1 (some centres undefined) | 148 µg/mL (≈ 184 µM)
15 | COC(=O)[C@@H]1CCCN1C(=O)C1=C(C)NC(=S)NC1c1ccc(OC/C=C\COc2ccc(C3NC(=S)NC(C)=C3C(=O)N3CCC[C@H]3C(=O)OC)cc2OC)c(OC)c1 (some centres undefined) | > 200 µg/mL
16 | CCOC(=O)C1=C(C)NC(=S)NC1c1ccc(OCCCOc2ccc(C3NC(=S)NC(C)=C3C(=O)OCC)cc2OC)c(OC)c1 (centres undefined) | 116 µg/mL (≈ 169 µM)

System: Staphylococcus aureus
Experiment: Antibacterial activity against Staphylococcus aureus assessed as zone of inhibition at 100 ug/ml by agar plate method
Format: functional
Conditions: read-out: IZ
Procedure, shortened: as §1

Row | Structure (SMILES) | zone of inhibition at 100 µg/mL
17 | O=C(O)c1cn(C2CC2)c2cc(N3CCNCC3)c(F)cc2c1=O [CIPROFLOXACIN] | 25 mm
18 | CCOC(=O)C1=C(C)NC(=S)NC1c1cccc(OC/C=C/COc2cccc(C3NC(=S)NC(C)=C3C(=O)OCC)c2)c1 (centres undefined) | 8 mm

System: Escherichia coli
Experiment: Antibacterial activity against Escherichia coli assessed as zone of inhibition at 50 ug/ml by agar plate method
Format: functional, organism-based
Conditions: not given
Procedure, shortened: as §1

Row | Structure (SMILES) | Activity
19 | O=C(O)c1cn(C2CC2)c2cc(N3CCNCC3)c(F)cc2c1=O [CIPROFLOXACIN] | inactive
20 | CCOC(=O)C1=C(C)NC(=S)NC1c1cccc(OC/C=C/COc2cccc(C3NC(=S)NC(C)=C3C(=O)OCC)c2)c1 (centres undefined) | inactive

System: A-431
Experiment: Cytotoxicity against human A431 cells after 48 hrs by MTT assay
Format: functional, cell-based
Conditions: A-431, 48 h
Procedure, shortened: as §2

Row | Structure (SMILES) | IC50
21 | CCOC(=O)C1=C(C)NC(=S)NC1c1cccc(OC/C=C/COc2cccc(C3NC(=S)NC(C)=C3C(=O)OCC)c2)c1 (centres undefined) | 185 µg/mL (≈ 291 µM)
22 | COC(=O)[C@@H]1CCCN1C(=O)C1=C(C)NC(=S)NC1c1cccc(OC/C=C/COc2cccc(C3NC(=S)NC(C)=C3C(=O)N3CCC[C@H]3C(=O)OC)c2)c1 (some centres undefined) | 96 µg/mL (≈ 120 µM)
23 | COC(=O)[C@@H]1CCCN1C(=O)C1=C(C)NC(=S)NC1c1ccc(OC/C=C\COc2ccc(C3NC(=S)NC(C)=C3C(=O)N3CCC[C@H]3C(=O)OC)cc2OC)c(OC)c1 (some centres undefined) | 183 µg/mL (≈ 212 µM)
24 | CCOC(=O)C1=C(C)NC(=S)NC1c1ccc(OCCCOc2ccc(C3NC(=S)NC(C)=C3C(=O)OCC)cc2OC)c(OC)c1 (centres undefined) | 66 µg/mL (≈ 96.4 µM)

System: MCF7
Experiment: Cytotoxicity against human MCF7 cells after 48 hrs by MTT assay
Format: functional, cell-based
Conditions: MCF7, 48 h
Procedure, shortened: as §2

Row | Structure (SMILES) | IC50
25 | CCOC(=O)C1=C(C)NC(=S)NC1c1cccc(OC/C=C/COc2cccc(C3NC(=S)NC(C)=C3C(=O)OCC)c2)c1 (centres undefined) | 175 µg/mL (≈ 275 µM)
26 | COC(=O)[C@@H]1CCCN1C(=O)C1=C(C)NC(=S)NC1c1cccc(OC/C=C/COc2cccc(C3NC(=S)NC(C)=C3C(=O)N3CCC[C@H]3C(=O)OC)c2)c1 (some centres undefined) | 54 µg/mL (≈ 67.2 µM)
27 | COC(=O)[C@@H]1CCCN1C(=O)C1=C(C)NC(=S)NC1c1ccc(OC/C=C\COc2ccc(C3NC(=S)NC(C)=C3C(=O)N3CCC[C@H]3C(=O)OC)cc2OC)c(OC)c1 (some centres undefined) | 175 µg/mL (≈ 203 µM)
28 | CCOC(=O)C1=C(C)NC(=S)NC1c1ccc(OCCCOc2ccc(C3NC(=S)NC(C)=C3C(=O)OCC)cc2OC)c(OC)c1 (centres undefined) | 22 µg/mL (≈ 32.1 µM)

System: COLO 205
Experiment: Cytotoxicity against human COLO205 cells after 48 hrs by MTT assay
Format: functional, cell-based
Conditions: COLO 205, 48 h
Procedure, shortened: as §2

Row | Structure (SMILES) | IC50
29 | CCOC(=O)C1=C(C)NC(=S)NC1c1cccc(OC/C=C/COc2cccc(C3NC(=S)NC(C)=C3C(=O)OCC)c2)c1 (centres undefined) | > 200 µg/mL
30 | COC(=O)[C@@H]1CCCN1C(=O)C1=C(C)NC(=S)NC1c1cccc(OC/C=C/COc2cccc(C3NC(=S)NC(C)=C3C(=O)N3CCC[C@H]3C(=O)OC)c2)c1 (some centres undefined) | 127 µg/mL (≈ 158 µM)
31 | COC(=O)[C@@H]1CCCN1C(=O)C1=C(C)NC(=S)NC1c1ccc(OC/C=C\COc2ccc(C3NC(=S)NC(C)=C3C(=O)N3CCC[C@H]3C(=O)OC)cc2OC)c(OC)c1 (some centres undefined) | > 200 µg/mL
32 | CCOC(=O)C1=C(C)NC(=S)NC1c1ccc(OCCCOc2ccc(C3NC(=S)NC(C)=C3C(=O)OCC)cc2OC)c(OC)c1 (centres undefined) | 49 µg/mL (≈ 71.5 µM)

System: Staphylococcus epidermidis
Experiment: Antibacterial activity against Staphylococcus epidermidis assessed as zone of inhibition at 100 ug/ml by agar plate method
Format: functional
Conditions: read-out: IZ
Procedure, shortened: as §1

Row | Structure (SMILES) | zone of inhibition at 100 µg/mL
33 | O=C(O)c1cn(C2CC2)c2cc(N3CCNCC3)c(F)cc2c1=O [CIPROFLOXACIN] | 35 mm
34 | CCOC(=O)C1=C(C)NC(=S)NC1c1cccc(OC/C=C/COc2cccc(C3NC(=S)NC(C)=C3C(=O)OCC)c2)c1 (centres undefined) | 18 mm

System: Bacillus subtilis
Experiment: Antibacterial activity against Bacillus subtilis assessed as zone of inhibition at 100 ug/ml by agar plate method
Format: functional
Conditions: read-out: IZ
Procedure, shortened: as §1

Row | Structure (SMILES) | zone of inhibition at 100 µg/mL
35 | O=C(O)c1cn(C2CC2)c2cc(N3CCNCC3)c(F)cc2c1=O [CIPROFLOXACIN] | 33 mm
36 | CCOC(=O)C1=C(C)NC(=S)NC1c1cccc(OC/C=C/COc2cccc(C3NC(=S)NC(C)=C3C(=O)OCC)c2)c1 (centres undefined) | 12 mm

System: Nucleic Acid
Experiment: Binding affinity to calf thymus DNA assessed as change in melting temperature at compound to DNA ratio of 1:5 after 18 hrs at pH 7
Format: nucleic-acid assay
Conditions: Bos taurus
Procedure, shortened: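 Thermal melting of calf thymus DNA in 10 mM sodium phosphate with 1 mM Na2EDTA, pH 7.00. Compound was added from DMSO stock at a fixed 1:5 compound:DNA molar ratio. The mix was incubated 18 h at 37 °C, then A260 was monitored while heating at 1 °C/min over 40–90 °C. ΔTm is relative to DNA alone.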

Row | Structure (SMILES) | ΔTm
37 | CCOC(=O)C1=C(C)NC(=S)NC1c1cccc(OC/C=C/COc2cccc(C3NC(=S)NC(C)=C3C(=O)OCC)c2)c1 (centres undefined) | 2.5 °C
38 | COC(=O)[C@@H]1CCCN1C(=O)C1=C(C)NC(=S)NC1c1cccc(OC/C=C/COc2cccc(C3NC(=S)NC(C)=C3C(=O)N3CCC[C@H]3C(=O)OC)c2)c1 (some centres undefined) | 2.5 °C
39 | COC(=O)[C@@H]1CCCN1C(=O)C1=C(C)NC(=S)NC1c1ccc(OC/C=C\COc2ccc(C3NC(=S)NC(C)=C3C(=O)N3CCC[C@H]3C(=O)OC)cc2OC)c(OC)c1 (some centres undefined) | 4.1 °C

System: MCF7
Experiment: Ratio IC50 for monastrol to compound for human MCF7 cells
Format: functional
Conditions: not given

Row | Structure (SMILES) | Ratio IC50
40 | CCOC(=O)C1=C(C)NC(=S)NC1c1ccc(OCCCOc2ccc(C3NC(=S)NC(C)=C3C(=O)OCC)cc2OC)c(OC)c1 (centres undefined) | 2

System: Klebsiella pneumoniae
Experiment: Antibacterial activity against Klebsiella pneumoniae assessed as zone of inhibition at 100 ug/ml by agar plate method
Format: functional
Conditions: read-out: IZ
Procedure, shortened: as §1

Row | Structure (SMILES) | zone of inhibition at 100 µg/mL
41 | O=C(O)c1cn(C2CC2)c2cc(N3CCNCC3)c(F)cc2c1=O [CIPROFLOXACIN] | 12 mm
42 | CCOC(=O)C1=C(C)NC(=S)NC1c1cccc(OC/C=C/COc2cccc(C3NC(=S)NC(C)=C3C(=O)OCC)c2)c1 (centres undefined) | 8 mm

System: Bacillus subtilis
Experiment: Antibacterial activity against Bacillus subtilis assessed as zone of inhibition at 50 ug/ml by agar plate method
Format: functional, organism-based
Conditions: not given
Procedure, shortened: as §1

Row | Structure (SMILES) | Activity
43 | O=C(O)c1cn(C2CC2)c2cc(N3CCNCC3)c(F)cc2c1=O [CIPROFLOXACIN] | inactive
44 | CCOC(=O)C1=C(C)NC(=S)NC1c1cccc(OC/C=C/COc2cccc(C3NC(=S)NC(C)=C3C(=O)OCC)c2)c1 (centres undefined) | inactive
